Test results reported in ChEMBL document CHEMBL2093137, “WHO-TDR NTD Screening”.
≈ marks a conversion by molar mass, not a printed value.

Legend:
Trypanosoma cruzi = assay: WHO-TDR: Chagas disease; assay type: functional, organism-based, Homo sapiens; conditions: MRC5
Method in brief: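 Intracellular amastigotes of the Trypanosoma cruzi Tulahuen CL2 beta-galactosidase strain, grown in MRC-5SV2 human lung fibroblast host cells, were tested in a whole-organism screen. The compounds came from a 10,000-member diverse Life Chemicals library that had been filtered for drug-likeness and reactive groups. Previously published standard procedures were followed, with a reference drug as positive control, and potency is reported as IC50.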

Plasmodium falciparum K1 = assay: WHO-TDR: Malaria; assay type: functional, organism-based, Homo sapiens; conditions: Erythrocyte
Method in brief: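 Following previously published standard procedures, with a reference drug serving as positive control, compounds were tested on the Plasmodium falciparum K1 strain inside human red blood cells. The 10,000-compound diverse set came from Life Chemicals after filtering for drug-likeness and reactive groups. Potency against the parasite appears as IC50.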

Leishmania infantum = assay: WHO-TDR: Leishmaniasis; assay type: functional, organism-based, Mus musculus; conditions: Macrophage
Method in brief: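 Following previously published standard procedures, a whole-organism screen was run on Leishmania infantum MHOM/MA(BE)/67 amastigotes within murine peritoneal macrophages, with a reference drug as positive control. The 10,000 compounds tested formed a diverse Life Chemicals library filtered for drug-likeness and reactive groups. Potency against the parasite is reported as IC50.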

Schistosoma mansoni = assay: WHO-TDR: Schistosomiasis; assay type: functional; parameters: concentration or dose not given beside the values
Method in brief: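 Activity appears as percent inhibition and as IC50. The underlying screen tested a diverse library of 10,000 compounds, supplied by Life Chemicals, on whole larval and/or adult worms of the Puerto Rican strain of Schistosoma mansoni.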

[1] = system: Trypanosoma brucei brucei; assay: WHO-TDR: Human African Trypanosomiasis (HAT); assay type: functional, organism-based; conditions: Squib-427
Method in brief: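 Bloodstream forms of the Trypanosoma brucei Squib 427 strain were tested in a whole-organism screen with a diverse library from Life Chemicals of 10,000 compounds. Before screening, the library was filtered for drug-likeness and for reactive groups. The assay used previously published standard procedures and included reference drugs as positive controls. Potency against the parasite is expressed as IC50.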

[2] = WHO-TDR: Cytotoxicity; assay type: toxicity, cell-based; conditions: human, MRC5 cells
Onchocerca lienalis = assay: WHO-TDR: Onchocerciasis; assay type: functional; parameters: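 at 12.5 µM on microfilariae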
Method in brief: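 Following previously published standard procedures, with reference drugs as positive controls, a diverse Life Chemicals library was tested on whole Onchocerca ochengi or Onchocerca lienalis microfilariae. The library held 10,000 compounds filtered for drug-likeness and reactive groups. Activity is recorded both as percent inhibition and as IC50.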

Brugia malayi = assay: WHO-TDR: Lymphatic Filariasis; assay type: functional; parameters: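 tested at 10 µM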
Method in brief: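 Following previously published standard procedures, compounds were tested on whole Brugia malayi microfilariae, with reference drugs as positive controls. They came from a diverse Life Chemicals collection of 10,000 compounds filtered for drug-likeness and reactive groups. Results appear as percent inhibition and as IC50.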

IC50 (Plasmodium falciparum K1) | IC50 (Leishmania infantum) | IC50 [1] | SMILES | IC50 (Trypanosoma cruzi) | % Inhibition (Schistosoma mansoni) | IC50 [2] | % Inhibition (Onchocerca lienalis) | % Inhibition (Brugia malayi)
0.271 µg/mL (≈ 0.705 µM) | 3.73 µg/mL (≈ 9.71 µM) | 3.73 µg/mL (≈ 9.71 µM) | COc1ccc(-c2nc(NC(=O)Cc3ccc(SC)cc3)sc2C)cc1 | 1.95 µg/mL (≈ 5.07 µM) | 0% | 1.29 µg/mL (≈ 3.37 µM) | 45.5% | 0%
> 10.9 µg/mL | > 10.9 µg/mL | 10.9 µg/mL (≈ 30 µM) | CS(=O)(=O)NCC(c1ccco1)S(=O)(=O)c1ccc(Cl)cc1 (stereo unspecified) | 0.513 µg/mL (≈ 1.41 µM) | 0% | > 10.9 µg/mL | 6.7% | 33.33%
> 12.9 µg/mL | 0.418 µg/mL (≈ 1.06 µM) | 4.08 µg/mL (≈ 10.4 µM) | COc1ccc(Cl)c2sc(N(CCCN(C)C)C(=O)c3ccco3)nc12 | 1.36 µg/mL (≈ 3.46 µM) | 0% | 4.17 µg/mL (≈ 10.6 µM) | 0% | 0%
3.68 µg/mL (≈ 11 µM) | 3.24 µg/mL (≈ 9.71 µM) | 0.341 µg/mL (≈ 1.02 µM) | Oc1ccc(Br)cc1/C=N/Nc1ncnc2[nH]cnc12 | 0.193 µg/mL (≈ 0.579 µM) | 0% | 0.364 µg/mL (≈ 1.09 µM) | -1% | 50%
12.4 µg/mL (≈ 30 µM) | > 12.4 µg/mL | 4.01 µg/mL (≈ 9.71 µM) | CCS(=O)(=O)c1ccc(CC(=O)Nc2nc3c(s2)CCc2ccccc2-3)cc1 | 0.436 µg/mL (≈ 1.06 µM) | 0% | 0.908 µg/mL (≈ 2.2 µM) | 0% | 0%
> 14.2 µg/mL | 4.59 µg/mL (≈ 9.71 µM) | 0.966 µg/mL (≈ 2.04 µM) | CCN(C1CCCCC1)S(=O)(=O)c1ccc(C(=O)Nc2nnc(-c3ccc(F)cc3)o2)cc1 | 0.459 µg/mL (≈ 0.971 µM) | 0% | 0.577 µg/mL (≈ 1.22 µM) | 46.7% | 0%
> 12.2 µg/mL | > 12.2 µg/mL | 0.422 µg/mL (≈ 1.04 µM) | COc1cccc(-n2ccnc2SCC(=O)Nc2ccccc2C(F)(F)F)c1 | > 12.2 µg/mL | 0% | > 12.2 µg/mL | 0% | 0%
> 12.9 µg/mL | 0.419 µg/mL (≈ 0.971 µM) | > 12.9 µg/mL | O=C(CSc1ccc(-c2ccc(-n3cccn3)cc2)nn1)Nc1ccc2c(c1)OCO2 | > 12.9 µg/mL | 0% | > 12.9 µg/mL | 13.3% | 0%
> 11.6 µg/mL | 0.377 µg/mL (≈ 0.972 µM) | > 11.6 µg/mL | COc1ccc(Cl)c2sc(NC(=O)c3ccc(Cl)cc3Cl)nc12 | 3.62 µg/mL (≈ 9.34 µM) | 0% | 4.96 µg/mL (≈ 12.8 µM) | 0% | 0%

The next lines start with the compound.

SMILES | IC50 (Plasmodium falciparum K1) | IC50 (Leishmania infantum) | IC50 [1] | IC50 (Trypanosoma cruzi) | % Inhibition (Schistosoma mansoni) | IC50 [2] | % Inhibition (Onchocerca lienalis) | % Inhibition (Brugia malayi)
CCc1ccccc1-n1c(C)cn2c3c(=O)n(CC(C)C)c(=O)n(C)c3nc12 | 3.29 µg/mL (≈ 8.68 µM) | > 11.4 µg/mL | 0.342 µg/mL (≈ 0.901 µM) | > 11.4 µg/mL | 0% | > 11.4 µg/mL | 20% | 0%
COc1ccc(-c2ccc(OCCNS(=O)(=O)c3ccc(Cl)s3)nn2)cc1 | > 12.8 µg/mL | > 12.8 µg/mL | > 12.8 µg/mL | 0.788 µg/mL (≈ 1.85 µM) | 0% | 5.41 µg/mL (≈ 12.7 µM) | 33.3% | 0%
Cc1ccc(-c2nnc(NC(=O)c3ccc(S(=O)(=O)N4CCc5ccccc5C4)cc3)o2)cc1C | > 14.7 µg/mL | > 14.7 µg/mL | 10.1 µg/mL (≈ 20.6 µM) | 0.538 µg/mL (≈ 1.1 µM) | 0% | 8.86 µg/mL (≈ 18.1 µM) | 0% | 0%
O=C(Cc1ccc(F)cc1)Nc1nc(-c2ccccn2)cs1 | 2.97 µg/mL (≈ 9.49 µM) | > 9.4 µg/mL | 0.308 µg/mL (≈ 0.983 µM) | 0.334 µg/mL (≈ 1.07 µM) | 0% | > 9.4 µg/mL | 23.33% | 0%
COc1ccccc1-c1nnc(NC(=O)c2ccc(S(=O)(=O)N(C)Cc3ccco3)cc2)o1 | 10.2 µg/mL (≈ 21.8 µM) | 9.57 µg/mL (≈ 20.4 µM) | 4.55 µg/mL (≈ 9.71 µM) | 0.511 µg/mL (≈ 1.09 µM) | 0% | 5.89 µg/mL (≈ 12.6 µM) | 0% | 0%
O=C(c1c(F)cccc1F)N(Cc1ccccn1)c1nc2ccccc2s1 | 7.58 µg/mL (≈ 19.9 µM) | 3.7 µg/mL (≈ 9.71 µM) | > 11.4 µg/mL | 0.546 µg/mL (≈ 1.43 µM) | 0% | 2.13 µg/mL (≈ 5.58 µM) | 4.601% | 0%
COc1ccc(-c2ccc(NS(=O)(=O)c3ccc(Cl)s3)cc2)nn1 | > 11.5 µg/mL | 1.09 µg/mL (≈ 2.85 µM) | > 11.5 µg/mL | > 11.5 µg/mL | 0% | > 11.5 µg/mL | 0% | 16.67%
O=C(CCCSc1ccccc1)N(Cc1ccncc1)c1nc2c(F)cccc2s1 | 9.05 µg/mL (≈ 20.7 µM) | > 13.1 µg/mL | 4.15 µg/mL (≈ 9.49 µM) | 0.816 µg/mL (≈ 1.86 µM) | 0% | > 13.1 µg/mL | 0% | 0%
CCSc1ccccc1C(=O)Nc1nnc(-c2cccs2)o1 | > 9.94 µg/mL | 6.77 µg/mL (≈ 20.4 µM) | 0.656 µg/mL (≈ 1.98 µM) | 0.413 µg/mL (≈ 1.25 µM) | 0% | 5.3 µg/mL (≈ 16 µM) | 20% | 0%
CN(C)CCCN(C(=O)c1ccc(Br)s1)c1nc2ccccc2s1 | 5.41 µg/mL (≈ 12.8 µM) | > 13.8 µg/mL | 4.37 µg/mL (≈ 10.3 µM) | 0.791 µg/mL (≈ 1.86 µM) | 0% | > 13.8 µg/mL | 11.35% | 0%
CN(C)CCN(C(=O)CCCS(=O)(=O)c1ccccc1)c1nc2ccc(F)cc2s1 | > 14.6 µg/mL | > 14.6 µg/mL | > 14.6 µg/mL | 0.759 µg/mL (≈ 1.69 µM) | 0% | > 14.6 µg/mL | 12.34% | 33.33%
Cc1nn(-c2ccc(F)cc2)c2ncc(C(=O)NCc3ccco3)c(Cl)c12 | 8.26 µg/mL (≈ 21.5 µM) | 3.74 µg/mL (≈ 9.71 µM) | 0.292 µg/mL (≈ 0.759 µM) | 0.398 µg/mL (≈ 1.03 µM) | 25% | 1.31 µg/mL (≈ 3.41 µM) | 0% | 0%
CCOc1ccc(-c2ccc(OCCNS(=O)(=O)c3cc(C)c(C)cc3C)nn2)cc1 | > 13.2 µg/mL | > 13.2 µg/mL | 4.24 µg/mL (≈ 9.6 µM) | 0.752 µg/mL (≈ 1.7 µM) | 0% | > 13.2 µg/mL | 13.3% | 0%
